The results in this text go back to ChEMBL document CHEMBL1133709, “Acyclic analogues of deoxyadenosine 3',5'-bisphosphates as P2Y(1) receptor antagonists” (J Med Chem, 2000).

The nature of experiment [1]: Antagonism of PLC stimulation elicited by 10(nM) 2-Me SADP in turkey RBC. The format is functional, Meleagris gallopavo.
Experiment [2] has as its target P2Y purinoceptor 1 (Meleagris gallopavo) (UniProt P49652). The experiment in a line: P2Y purinoceptor 1 mediated PLC stimulation in turkey RBC, NE represents no effect. Put shortly: (§1)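 Compound alone added to [3H]inositol-labeled turkey erythrocyte ghosts (~175 μg protein) with 1 μM GTPγS in Hepes pH 7.0 medium, 5 min at 30 °C. Total [3H]inositol phosphates quantified by anion-exchange chromatography. EC50 from four-parameter logistic fit, 3–8 independent curves. Efficacy relative to a maximal 2-MeSADP concentration in the same experiment; NE = no effect at 100 μM.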

Experiment [3] concerns Meleagris gallopavo. The experiment in a line: Antagonism of PLC stimulation elicited by 30(nM) 2-Me SADP in turkey RBC. Type of experiment: functional. The arrangement: concentration or dose not given beside the values. Particulars: dose or concentration not given here. The method, boiled down: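 Turkey erythrocytes labeled 18–24 h with 2-[3H]myo-inositol at 37 °C; ghost membranes with 1 μM GTPγS and test compound combined with 30 nM 2-MeSADP, 5 min at 30 °C, Hepes pH 7.0. [3H]inositol phosphates separated by anion exchange. IC50 for 50% inhibition of agonist response; at least three experiments, different membrane preparations, duplicate or triplicate assays.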

In experiment [4] the target is P2Y purinoceptor 1 (Meleagris gallopavo) (UniProt P49652). As to the kind of experiment: In vitro agonistic activity was determined for stimulation of PLC at Turkey erythrocyte P2Y purinoceptor 1. Type of experiment: functional. The method, boiled down:
as §1

In experiment [5] the test system is Meleagris gallopavo. As to the kind of experiment: Tested in vitro for effective concentration required for stimulation of phospholipase C (PLC) against [3H]inositol labeled Turkey Erythrocyte P2Y purinoceptor 1. Type of experiment: functional. Put shortly:
as §1

Calls of active or inactive are those of the source. No cut-off for these calls is given here.

P2Y purinoceptor 1 (Meleagris gallopavo), sequence (P49652 whole entry): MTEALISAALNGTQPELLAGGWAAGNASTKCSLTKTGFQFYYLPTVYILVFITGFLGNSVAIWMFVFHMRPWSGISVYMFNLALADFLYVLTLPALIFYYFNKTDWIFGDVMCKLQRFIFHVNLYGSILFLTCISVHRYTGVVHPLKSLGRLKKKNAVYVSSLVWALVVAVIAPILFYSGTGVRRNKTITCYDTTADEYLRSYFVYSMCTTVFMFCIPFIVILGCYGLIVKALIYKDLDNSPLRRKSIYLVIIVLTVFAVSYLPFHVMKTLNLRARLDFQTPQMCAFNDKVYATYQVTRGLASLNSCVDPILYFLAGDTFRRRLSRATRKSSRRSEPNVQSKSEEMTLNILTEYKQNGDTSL

In experiment [1], `CNc1ncnc2c1ncn2C/C=C\CC(COP(=O)(O)O)COP(=O)(O)O` (stereo in doubt; 16) [listing 1 of 2 here] showed a 50% inhibitory concentration (IC50) of 100 µM.

As for `CNc1ncnc2c1ncn2C/C=C\CC(COP(=O)(O)O)COP(=O)(O)O` (stereo in doubt; 15) [listing 1 of 2 here], in experiment [2], the PLC stimulation result was “inactive”. Besides, the inhibition in the experiment with Meleagris gallopavo [3] worked out at 77%.

In the case of `CNc1nc(Cl)nc2c1ncn2CCC(COP(=O)(O)O)COP(=O)(O)O`, the PLC stimulation result in experiment [2] is “inactive”. In experiment [1], this compound showed an IC50 of 0.84 µM. Also, the inhibition in the experiment with Meleagris gallopavo [3] was 99%.

With `CNc1ncnc2c1ncn2[C@@H]1C[C@H](COP(=O)(O)O)[C@H](OP(=O)(O)O)C1`, the PLC stimulation result in experiment [2] was “inactive”. This compound also returned an IC50 in experiment [1] of 0.331 µM. The compound also yielded an inhibition in the experiment on Meleagris gallopavo [3] of 99%.

Consider `CNc1ncnc2c1ncn2CCCC(COP(=O)(O)O)COP(=O)(O)O`, for which the PLC stimulation entry in experiment [2] was “inactive”. Further, in experiment [1], the half-maximal inhibitory concentration (IC50) is > 30 µM. Also, the inhibition in the experiment with Meleagris gallopavo [3] came to 68%.

Take `CNc1ncnc2c1ncn2CCCCC(COP(=O)(O)O)COP(=O)(O)O`: the PLC stimulation result in experiment [2] is “inactive”. The half-inhibitory concentration (IC50) in experiment [1] was > 50 µM. In addition, in the experiment on Meleagris gallopavo [3], the inhibition is 65%.

Consider `CNc1ncnc2c1ncn2C/C=C\CC(COP(=O)(O)O)COP(=O)(O)O` (stereo in doubt; 15) [listing 2 of 2 here], for which the IC50 in experiment [1] is > 50 µM.

Regarding `CNc1ncnc2c1ncn2C/C=C\CC(COP(=O)(O)O)COP(=O)(O)O` (stereo in doubt; 16) [listing 2 of 2 here], the PLC stimulation entry in experiment [2] is “inactive”. In the experiment with Meleagris gallopavo [3], the inhibition turned out to be 54%.

Turning to `CNc1ncnc2c1ncn2CCC(COP(=O)(O)O)COP(=O)(O)O`, the PLC stimulation result in experiment [2] is “inactive”. The compound also had an IC50 in experiment [1] of 1.6 µM. Besides, in the experiment on Meleagris gallopavo [3], the inhibition worked out at 100%.

For the compound `CNc1nc(Cl)nc2c1ncn2[C@@H]1C[C@H](COP(=O)(O)O)[C@H](OP(=O)(O)O)C1`, in experiment [2], the PLC stimulation result was “inactive”. Besides, the IC50 in experiment [1] was 0.206 µM. The compound further yielded an inhibition in the experiment with Meleagris gallopavo [3] of 95%.

Turning to `CNc1nc(Cl)nc2c1ncn2CC(=O)N(CCOP(=O)(O)O)CCOP(=O)(O)O`, in experiment [2], the PLC stimulation entry was “inactive”. Also, half-maximal inhibition in experiment [1] (IC50) was put at 14 µM. In the experiment on Meleagris gallopavo [3], this compound returned an inhibition of 89%.

`Nc1ncnc2c1ncn2[C@@H]1C[C@H](COP(=O)(O)O)[C@H](OP(=O)(O)O)C1` displayed an Increase in experiment [4] of 27%. Also, it took 7.21 µM to reach a half-maximal effect with Meleagris gallopavo [5] (EC50). For the same compound, inhibition in experiment [1] was half-maximal at 2.53 µM (IC50). The compound also registered an inhibition in the experiment on Meleagris gallopavo [3] of 73%.

With `CNc1nc(Cl)nc2c1ncn2CC(=O)Nc1cc(CP(=O)(O)O)cc(CP(=O)(O)O)c1`, the PLC stimulation entry in experiment [2] was “inactive”. The half-inhibitory concentration (IC50) in experiment [1] was 15.5 µM. For the same compound, the inhibition with Meleagris gallopavo [3] was 94%.

Consider `CNc1ncnc2c1ncn2CCCCCC(COP(=O)(O)O)COP(=O)(O)O`, for which the PLC stimulation result in experiment [2] was “inactive”. In experiment [1], this compound gave an IC50 of 100 µM. This compound yielded an inhibition in the experiment with Meleagris gallopavo [3] of 56%.

For `Nc1nc(Cl)nc2c1ncn2CCC(COP(=O)(O)O)COP(=O)(O)O`, the PLC stimulation entry in experiment [2] is “inactive”. This compound also yielded an IC50 in experiment [1] of 7.57 µM. In the experiment on Meleagris gallopavo [3], this compound registered an inhibition of 94%.

`Nc1ncnc2c1ncn2[C@H]1C[C@H](OP(=O)(O)O)[C@@H](COP(=O)(O)O)O1`: the half-maximal effective concentration (EC50) in the experiment on Meleagris gallopavo [5] came to 6.29 µM. For the same compound, the IC50 in experiment [1] came out at 5.76 µM. Moreover, the inhibition in the experiment with Meleagris gallopavo [3] came out at 87%.

With `CNc1nc(Cl)nc2c1ncn2[C@H]1C[C@H](OP(=O)(O)O)[C@@H](COP(=O)(O)O)O1`, in experiment [2], the PLC stimulation entry is “inactive”. Moreover, the IC50 in experiment [1] stood at 0.206 µM. The same compound showed an inhibition in the experiment on Meleagris gallopavo [3] of 95%.

Turning to `CNc1ncnc2c1ncn2[C@H]1C[C@H](OP(=O)(O)O)[C@@H](COP(=O)(O)O)O1`, in experiment [2], the PLC stimulation entry is “inactive”.

As for `Nc1ncnc2c1ncn2CCC(COP(=O)(O)O)COP(=O)(O)O`, the PLC stimulation entry in experiment [2] is “inactive”. Further, the concentration for half-maximal inhibition (IC50) in experiment [1] was > 50 µM. Further, the inhibition in the experiment with Meleagris gallopavo [3] was 63%.
